TRPC4 PAM: allosterically enhances the mouse TRPC4 cation channel; Q9QUQ5; HEK293 TRPC4beta/mu-opioid, DAMGO EC20, Fluo-4 Ca2+ flux; hits give high values; B-score at 10 µM; 0.42% of 310,000 active; AID 2227;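 active = B-score of calcium response area above 5 SD of library B-scores, with initial fluorescence ratio within 5 SD of library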;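 note: B-score of integrated fluorescence ratio over time as area under calcium response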
TRPC6 inhibitor: blocks the mouse TRPC6 cation channel | Q61143 | HEK293-TRPC6, membrane potential dye, ACh-evoked depolarization; hits give low values | B-score at 10 µM | 1.1% of 310,000 active;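 active = B-score under library mean minus 3 SD, initial fluorescence not abnormally high, positive integrated signal ratio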;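 note: B-score derived from integrated fluorescence ratio over the kinetic read; more negative B-score means stronger inhibition of depolarization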
Target sequence (Q61143 whole entry, looked up): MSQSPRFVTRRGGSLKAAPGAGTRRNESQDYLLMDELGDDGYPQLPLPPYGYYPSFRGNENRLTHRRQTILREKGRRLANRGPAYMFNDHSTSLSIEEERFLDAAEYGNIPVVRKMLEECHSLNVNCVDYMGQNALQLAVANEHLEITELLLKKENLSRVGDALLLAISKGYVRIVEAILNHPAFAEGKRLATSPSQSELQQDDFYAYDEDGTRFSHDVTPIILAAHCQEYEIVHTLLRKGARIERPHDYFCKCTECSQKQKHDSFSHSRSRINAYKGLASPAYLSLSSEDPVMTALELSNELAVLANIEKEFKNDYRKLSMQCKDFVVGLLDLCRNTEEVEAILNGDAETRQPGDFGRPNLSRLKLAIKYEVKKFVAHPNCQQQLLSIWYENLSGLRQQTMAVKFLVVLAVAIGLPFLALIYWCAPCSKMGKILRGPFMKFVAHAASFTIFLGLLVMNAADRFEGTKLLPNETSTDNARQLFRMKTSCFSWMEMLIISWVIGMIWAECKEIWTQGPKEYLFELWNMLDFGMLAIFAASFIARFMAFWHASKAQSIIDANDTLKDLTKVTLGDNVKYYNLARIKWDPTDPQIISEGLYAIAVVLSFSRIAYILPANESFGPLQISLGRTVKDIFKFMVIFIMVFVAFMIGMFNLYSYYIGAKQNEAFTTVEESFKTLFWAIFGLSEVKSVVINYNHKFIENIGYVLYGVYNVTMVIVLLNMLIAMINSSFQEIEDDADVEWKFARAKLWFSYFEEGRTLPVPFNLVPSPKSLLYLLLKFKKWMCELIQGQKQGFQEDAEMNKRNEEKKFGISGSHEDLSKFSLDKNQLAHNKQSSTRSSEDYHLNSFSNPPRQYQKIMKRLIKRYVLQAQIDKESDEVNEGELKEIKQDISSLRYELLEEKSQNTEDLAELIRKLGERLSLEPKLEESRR
TRPC4 inh: inhibitors of mouse TRPC4 channel; B-score at 10 µM; AID 2247; 0.39% of 300,000 active; Q9QUQ5; HEK293 TRPC4beta/mu-opioid, DAMGO-evoked Fluo4 calcium flux; hits give low values;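 active = B-score over 3 SD under the library average, no early fluorescence shift, positive overall ratio signal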
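Material: HEK293 cells with stable TRPC4beta plus mu-opioid receptor expression; probe or stimulus: DAMGO in two steps, submaximal then maximal; technique: Fluo4 calcium fluorescence by kinetic imaging, 5 s 1 Hz baseline; measure: integrated fluorescence ratio relative to baseline, converted to per-well B score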
TRPC6 act: mouse TRPC6 channel activation; Q61143; HEK293-TRPC6 membrane potential dye fluorescence; hits give high values; B-score at 10 µM; 0.13% of 310,000 active; AID 2550;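 active = B-score of the integrated fluorescence ratio above library mean plus 3 SD, and starting fluorescence ratio within library mean plus 5 SD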;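 note: higher score means more depolarization so channel activation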
TRPC4 agonist: opens the mouse TRPC4 cation channel. HEK293 TRPC4beta/mu-opioid, Fluo4 calcium fluorescence; hits give high values. 0.49% of 310,000 active. B-score at 10 µM. AID 2237;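 active = B-score above 5 SD of library B-scores, and initial fluorescence ratio not above library mean plus 5 SD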;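 note: positive B-score marks a calcium rise read as TRPC4 activation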
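Assay system: HEK293 stable line with TRPC4beta plus mu-opioid receptor; schedule: 45 min room-temperature Fluo4 loading, 110 s read; technique: kinetic Fluo4 calcium fluorescence; evaluation: integrated baseline-normalised fluorescence ratio, converted to per-well B score; controls: buffer (low) and maximal DAMGO (high)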
TRPC4 sel inh 2: mouse TRPC4 off-target activity of TRPC6 inhibitors, second screen | shares compounds with TRPC6 inhibitor | 42% of 920 active | inhibition, % at 10 µM | HEK293 TRPC4/MOR, membrane potential dye fluorescence; channel activated by saturating DAMGO dose;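 active = compounds whose fluorescence signal differed from control wells by over 3 SD, either direction, in both duplicate plates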
TRPC4 spec: tests whether TRPC6 inhibitors also affect mouse TRPC4 | shares compounds with TRPC6 inhibitor | HEK293 TRPC4/mu-opioid, membrane potential fluorescence | activity change, negative = inhibition, % at 10 µM | 61% of 920 active | AID 2777;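 active = rise or fall in signal beyond 3 SD of buffer-only wells in both replicate plates, either sign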;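 note: integrated kinetic ratio of fluorescence range over baseline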
HEK293 MPD ctr 2-1: second counter-screen for TRPC6 inhibitors: parental HEK293 cells; shares compounds with TRPC6 inhibitor; parental HEK293 membrane potential dye fluorescence; maximal acetylcholine challenge after compound addition; signal change vs control, % at 10 µM; 31% of 920 active; AID 2779;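 active = membrane potential signal moving either way by over 3 SD of the maximum-effect control, in both duplicate plates, meaning non-specific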
HEK293 MPD ctr-1: checks TRPC6 inhibitor effects in parental HEK293 cells; shares compounds with TRPC6 inhibitor; parental HEK293 membrane potential dye fluorescence; membrane potential signal change, % at 10 µM; 60% of 920 active;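 active = membrane potential signal shifting up or down by more than 3 SD of buffer-only wells, on both duplicate plates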
HEK293 MPD ctr-2: parental HEK293 nonspecific activity of TRPC6 modulators | shares compounds with TRPC6 inhibitor | membrane potential dye fluorescence | membrane potential signal change, % at 10 µM | 51% of 2,400 active;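 active = membrane potential signal moves up or down beyond 5 SD from buffer-only wells, on both duplicate plates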
HEK293 MPD ctr 2-2: second check of TRPC6 modulator effects in parental HEK293 cells; membrane potential dye fluorescence; after compound, maximal acetylcholine stimulation; inhibition, % at 10 µM; 14% of 2,400 active; shares compounds with TRPC6 inhibitor;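 active = membrane potential signal drops by more than 5 SD from the mean control signal, in both duplicate plates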;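 note: plate controls were acetylcholine ECmax control wells for no effect and buffer only wells for full effect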
TRPC4 ctr mod: tests whether TRPC6 modulators also affect mouse TRPC4. HEK293 TRPC4/mu-opioid, membrane potential fluorescence. percent change from control (negative = decrease, positive = increase), % at 10 µM. shares compounds with TRPC6 inhibitor. 69% of 2,400 active;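 active = membrane potential signal moved up or down beyond 5 SD of buffer control wells, in both duplicate plates, actives on both sides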;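 note: plate controls were assay buffer wells for no effect and DAMGO maximal-effect wells for full effect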
TRPC4/MOR inh 2: mouse TRPC4 off-target activity of TRPC6 modulators, second screen; shares compounds with TRPC6 inhibitor; HEK293 TRPC4/mu-opioid, membrane potential dye fluorescence; stimulated with maximal-effect DAMGO; inhibition, % at 10 µM; 55% of 2,400 active; AID 488928;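 active = drop in membrane potential signal beyond 5 SD of the control wells in both duplicate plates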;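 note: TRPC4 counter screen for TRPC6 hits run under conditions tuned for TRPC6 not TRPC4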
TRPC6 inh conf: confirmation of mouse TRPC6 inhibitors. shares compounds with TRPC6 inhibitor. HEK293-TRPC6, membrane potential dye, ACh-evoked depolarization. inhibition, % at 10 µM. 43% of 3,300 active. AID 488960;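 active = fluorescence ratio falls more than 5 SD below the full-stimulation control mean, in both duplicate runs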;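 note: integrated fluorescence ratio of peak minus minimum over baseline after agonist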
TRPC6 act conf: confirmation of mouse TRPC6 activators | activation, % at 10 µM | HEK293-TRPC6 membrane potential dye fluorescence, FDSS | shares compounds with TRPC6 inhibitor | 11% of 2,800 active;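 active = ratio signal rise beyond 5 SD above unstimulated control wells' mean, seen in both duplicate runs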;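 note: plate controls were buffer EC0 wells for no effect and acetylcholine ECmax response for full effect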
Numbers without * were called inactive; i = inactive; . = no result given; + = active, no number. Only some compounds are listed: those with a hit (about 2.3% of all), similar ones and a draw of the others.

SMILES | TRPC4 PAM | TRPC6 inhibitor | TRPC4 inh | TRPC6 act | TRPC4 agonist | HEK293 MPD ctr-2 | HEK293 MPD ctr 2-2 | TRPC4 ctr mod | TRPC4/MOR inh 2 | TRPC6 inh conf | TRPC6 act conf | others
Nc1ccc(/C=C/C(=O)c2ccco2)cc1 | i | -8.4* | i | 25* | i | 722%* | + | 92%* | 52%* | 80%* | 199%*
O=C(NC(=O)c1ccccc1)Nc1cccc(S(=O)(=O)N2CCCCC2)c1 | i | i | i | i | i | . | . | . | . | . | .
COc1cc(/C=N/Nc2nc3ccccc3[nH]2)ccc1O | i | i | i | i | i | . | . | . | . | . | .
COCCCNC(=O)CCC(=O)Nc1ccc2nc(N3CCOCC3)cc(C)c2c1 | i | -6.8* | i | i | i | . | . | . | . | 64%* | i | TRPC4 sel inh 2=i;TRPC4 spec=-28%*;HEK293 MPD ctr 2-1=i;HEK293 MPD ctr-1=-360%*
CSc1ccc(C2Nc3cccc4cccc(c34)N2)cc1 | i | -7* | i | i | i | . | . | . | . | i | i | TRPC4 sel inh 2=i;TRPC4 spec=-11%*;HEK293 MPD ctr 2-1=i;HEK293 MPD ctr-1=-138%*
CCN1CCN(c2nc3c(C)cccn3c(=O)c2/C=C(\C#N)S(=O)(=O)c2ccc(C)cc2)CC1 | i | -5.1* | i | i | i | -77%* | i | -22%* | 96%* | i | i
CC1c2[nH]c3ccccc3c2C[C@H]2C(=O)N(CCCN(C)C)CC(=O)N12 (stereo not given in full) | i | i | i | i | i | . | . | . | . | . | .
CCCn1c(=N)n(CC(=O)c2ccc(Cl)cc2)c2ccccc21 | i | -7.3* | i | i | i | . | . | . | . | i | i | TRPC4 sel inh 2=26%*;TRPC4 spec=35%*;HEK293 MPD ctr 2-1=258%*;HEK293 MPD ctr-1=3.4%*
CCOC(=O)c1c(CSc2ccccc2)n(C)c2ccc(O)c(CN3CCOCC3)c12 | i | -5.5* | i | i | i | i | i | i | 55%* | 36%* | i
COc1ccc(C(=O)Nc2c(N)nc(SCC(=O)N3CCCCCC3)[nH]c2=O)cc1OC | i | i | i | i | i | . | . | . | . | . | .
CCCn1c(=O)c2ccccc2n2c(SC(C)C(N)=O)nnc12 (stereo not given) | i | i | i | i | i | . | . | . | . | . | .
COc1ccc2nc(N(CCN(C)C)C(=O)c3ccc4c(c3)OCCO4)sc2c1 | i | -5.1* | i | i | i | i | i | -24%* | 72%* | 64%* | i
Cc1ccc(N2C(=O)CSC2c2c(F)cccc2Cl)cc1 (stereo not given) | i | -12* | i | i | i | . | . | . | . | 84%* | i | TRPC4 sel inh 2=i;TRPC4 spec=i;HEK293 MPD ctr 2-1=-26%*;HEK293 MPD ctr-1=i
Cc1c(C)n(Cc2ccccc2)c2ncnc(NCCCN(C)C)c12 | i | -6* | i | i | i | -102%* | i | -20%* | 54%* | 42%* | i
CC(Oc1ccccc1)C(=O)N1CCN(c2ccc(N3CCCCC3)nn2)CC1 (stereo not given) | i | i | i | i | i | . | . | . | . | . | .
CC(C)CN(C(=O)c1ccc(Br)o1)C1CCS(=O)(=O)C1 (stereo not given) | i | i | i | i | i | . | . | . | . | . | .
Cc1ccc([N+](=O)[O-])cc1S(=O)(=O)Nc1ccc(N2CCOCC2)cc1 | i | i | i | i | i | . | . | . | . | . | .
O=C(Nc1ccc2c(c1)OCCO2)c1ccc(NC(=O)C2CCCO2)cc1 (stereo not given) | i | -5.2* | i | i | i | i | i | i | i | i | i
CC(Nc1nc(-c2ccccc2O)nc2ccccc12)c1ccccc1 (stereo not given) | i | i | i | i | i | . | . | . | . | . | .
NC1=NC(=O)C(Cc2ccc(OC(F)(F)F)cc2)S1 (stereo not given) | i | i | i | i | i | . | . | . | . | . | .
CC(C)NC(=O)c1cnc(Sc2ncc(C(F)(F)F)cc2Cl)n1C | i | -5.7* | i | i | i | i | i | i | i | i | i
Cc1ccc2nc(-c3ccncc3)cc(-c3ccccc3)c2c1 | i | i | i | i | i | . | . | . | . | . | .
C=CCN1C=CC=C/C1=C1\SC(=S)N(C)C1=O | i | -5.1* | i | i | i | i | i | i | i | i | i
COc1ccc(COCC(O)CN2CCC(CN3C(=O)c4cccc5cccc(c45)C3=O)CC2)cc1OC (stereo not given) | i | -5.8* | i | i | i | -147%* | i | -30%* | 88%* | 69%* | i
CCN(CC)CC(=O)N1c2ccccc2Sc2ccccc21 | i | i | i | i | i | . | . | . | . | . | .
CCCc1cc(C(=O)Cc2ccc(F)cc2)c(O)cc1O | i | i | i | i | i | . | . | . | . | . | .
CC(C)c1ccc(S(=O)(=O)N2CCN(C(=O)c3cccc(F)c3)CC2)cc1 | i | i | i | 17* | i | i | i | 20%* | i | . | 186%*
Cc1ccc2nc3c(cc(C(=O)NC4CCCCC4)c(=N)n3C3CCCCC3)c(=O)n2c1 | i | -7.8* | i | i | i | -132%* | i | -31%* | 43%* | 36%* | i
NCCNc1ccc(C(=O)N2c3ccccc3Sc3ccccc32)cc1[N+](=O)[O-] | i | -6.2* | i | i | i | i | i | -10%* | 60%* | 54%* | i
CCCCN(C(=O)c1cc(S(=O)(=O)N2CCCCCC2)ccc1OC)c1ccccc1 | i | i | i | i | i | . | . | . | . | . | .

Screening results from PubChem.
